Results on 17 compounds are retold here after ChEMBL document CHEMBL1123528, “Syntheses and in vitro evaluation of 4-(2-aminoethyl)-2(3H)-indolones and related compounds as peripheral prejunctional dopamine receptor agonists” (J Med Chem, 1986).

pEC50: −log10 of the molar value. Where only a bound is given, the exact number is not on record here.

This experiment is filed under the species Oryctolagus cuniculus. In words: Ability to stimulate peripheral prejunctional dopaminergic receptors by 50% inhibition of vasoconstrictor response to field stimulation in isolated perfused rabbit ear artery. The class given is functional. A digest of the protocol:
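Isolated rabbit ear artery, perfused, constricted by electrical field (nerve) stimulation. The test drug was given in increasing concentrations, each left in contact with the tissue for 4 min, and the concentration was raised right after the response to nerve stimulation. For dopaminergic blockade, (S)-sulpiride superfusion began after the initial concentration-effect curve was obtained.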
As for `CCCN(CCC)CCc1ccc(O)c(NC(C)=O)c1`, the pEC50 (commonly the EC50 on a negative log10 scale, so that one unit is a factor of ten) was less than 5.00. Under `NCCc1ccc2c(c1)CC(=O)N2` stands less than 5.52; under `NCCc1ccc(O)c2c1CC(=O)N2`, 6.94; under `CCCN(CCC)CCc1ccc(O)c2c1C(C)C(=O)N2` (configuration not stated), 7.74. Under `CCCN(CCC)CCc1cccc(O)c1` stands 6.15; under `CCCN(CCC)CCc1ccc(O)cc1`, 7.10. The result for `CCCN(CCC)CCc1cccc2c1CC(=O)N2` [ROPINIROLE] reads 7.00; that for `O=C1Cc2c(CCNCCc3ccc(O)cc3)ccc(O)c2N1`, 7.28. In the case of `CCCN(CCC)CCc1ccc(O)c2c1CC(=O)N2C`, the pEC50 was less than 5.52.

Turning to `CCCN(CCC)CCc1ccc(O)c(NC=O)c1`, the negative logarithm of the EC50 (pEC50) was 6.12. `CCCN(CCC)CCc1ccc(O)c2c1C(C)(O)C(=O)N2` (configuration not stated) showed a pEC50 of 6.66. Under `NCCc1ccc(O)c(O)c1` [DOPAMINE] stands 7.14; under `CCCN(CCc1ccc(O)cc1)CCc1cccc2c1CC(=O)N2`, 7.55; under `CCCN(CCC)CCc1ccc2c(c1)NC(=O)C2`, less than 5.52. Under `CCCN(CCC)CCc1ccc(O)c2c1C(C)(C)C(=O)N2` stands less than 5.52; under `CCCN(CCC)CCc1ccc2c(c1)CC(=O)N2`, 5.52. Under `CCCN(CCC)CCc1ccc(OC)c2c1CC(=O)N2` stands less than 5.52.
